Laboratory results reported in publication PMC11613190 (iScience, 2024).
Values belong to the compound of their own block, whether it stands above or below them.

What was measured:
[1] = tested on: CF HBE cells cultured at ALI; test: Total nitrate/nitrite release, fluorometric assay, CF HBE ALI cultures; type: cell-based, human; conditions: for Effect on AIP-1 stimulated nitrate release: inhibitor 10 μM with AIP-1 50 μM; for Effect on nitrate release evoked by C12: inhibitor 10 μM with C12 100 μM
Procedure, shortened: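 Primary CF human bronchial epithelial cells, carrying scrambled shRNA or T2R14 knockdown, were seeded on collagen-coated Transwells at 500,000 cells/well and grown at air-liquid interface to day 30. The apical surface was exposed for 18 h to C12 (100 µM) or AIP-1 (50 µM), with or without gallein or U73122 (10 μM each). Apical secretions were mixed with reductase cofactor for 30 min at room temperature, then total nitrate/nitrite was read fluorometrically.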

T2R14 [2] = molecular target: T1, T2R14 (Homo sapiens, UniProt Q9NYV8); test: Intracellular calcium mobilization in HEK293T cells overexpressing T2R14; type: cell-based; conditions: for Intracellular calcium mobilization: HEK293T cells overexpressing T2R14, concentration series
T1 sequence (Q9NYV8 1-317): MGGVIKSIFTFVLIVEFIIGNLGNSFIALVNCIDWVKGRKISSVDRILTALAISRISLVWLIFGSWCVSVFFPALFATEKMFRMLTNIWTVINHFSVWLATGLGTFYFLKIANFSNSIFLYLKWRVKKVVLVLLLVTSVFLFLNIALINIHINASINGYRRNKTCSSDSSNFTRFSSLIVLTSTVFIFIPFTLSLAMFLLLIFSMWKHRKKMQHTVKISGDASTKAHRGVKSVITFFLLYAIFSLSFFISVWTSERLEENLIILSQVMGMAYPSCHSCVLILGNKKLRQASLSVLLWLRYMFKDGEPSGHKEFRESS
Procedure, shortened: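 HEK293T cells overexpressing T2R14 were loaded for agonist-induced intracellular calcium mobilization. They were treated with increasing concentrations of the bacterial quorum-sensing molecule 3-oxo-C12-AHL (4.5–300 μM), tyrosol (15–1000 μM) or farnesol (7.5–500 μM).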

T2R14 [3] = molecular target: T1, T2R14; test: Intracellular calcium mobilization in human bronchial epithelial; type: cell-based
NuLi-1 and CuFi-1 cells = test: cAMP response to CFTR corrector in airway epithelial cell lines; type: cell-based, human; conditions: 5 µM for 24 h
[4] = EC50, intracellular calcium mobilization, both BCF and BD cells

Structure (SMILES): CCCCCCCCCC(=O)CC(=O)N[C@H]1CCOC1=O [C12, 3-oxo-12-AHL]
Total nitrate release vs untreated controls ([1]; apical exposure 18 h, C12 100 μM, AIP-1 50 μM): significant elevation of total nitrate release | Intracellular calcium mobilization (T2R14 [2]): concentration dependent increase in intracellular calcium mobilization | EC50 (T2R14 [2]; read-out: EC50, intracellular calcium mobilization, HEK 293T cells overexpressing T2R14): ~60 µM | EC50 (T2R14 [3]; read-out: EC50, intracellular calcium mobilization, both BCF and BD cells): ~100 µM

EC50 (T2R14 [3]; EC50, Ca2+ mobilization, all the cell types investigated (NuLi-1, CuFi-1, BD, BCF)): ~500 µM
Structure (SMILES): CN(C)CCOC(c1ccccc1)c1ccccc1 [DPH, diphenhydramine]

Structure (SMILES): O=C1OC2(c3ccccc31)c1ccc(O)c(O)c1Oc1c2ccc(O)c1O [Gallein]
Effect on AIP-1 stimulated nitrate release [1]: without altering the AIP-1 stimulated release significantly | Effect on nitrate release evoked by C12 [1]: reduced the nitrate release evoked by C12

Structure (SMILES): COc1ccc2c(c1)CC[C@@H]1[C@@H]2CC[C@]2(C)[C@@H](NCCCCCCN3C(=O)C=CC3=O)CC[C@@H]12 [U73122]
Effect on AIP-1 stimulated nitrate release [1]: without altering the AIP-1 stimulated release significantly | Effect on nitrate release evoked by C12 [1]: reduced the nitrate release evoked by C12

Structure (SMILES): Cc1ccc(NC(=O)C2(c3ccc4c(c3)OC(F)(F)O4)CC2)nc1-c1cccc(C(=O)O)c1 [VX-809, lumacaftor]
cAMP levels in response to forskolin (NuLi-1 and CuFi-1 cells; CuFi-1 cells): significant increase in cAMP levels | cAMP levels in response to forskolin (NuLi-1 and CuFi-1 cells; NuLi cells): No significant change

EC50 (T2R14 [3]; [4]): ~120 µM
Structure (SMILES): CC(C)=CCC/C(C)=C/CC/C(C)=C/CO [farnesol]
Intracellular calcium mobilization (T2R14 [2]): concentration dependent increase in intracellular calcium mobilization

EC50 (T2R14 [3]; [4]): ~100 µM
Structure (SMILES): OCCc1ccc(O)cc1 [tyrosol]
Intracellular calcium mobilization (T2R14 [2]): concentration dependent increase in intracellular calcium mobilization
